{
  "source": "ChEMBL document CHEMBL1255226",
  "about": "(J Med Chem, 2010)",
  "key": {"[1]": {"target": "Phosphatidylinositol 4,5-bisphosphate 3-kinase catalytic subunit alpha isoform (Homo sapiens, UniProt P42336, S473D)", "sequence (P42336 whole entry, looked up, stated change not applied, canonical isoform)": "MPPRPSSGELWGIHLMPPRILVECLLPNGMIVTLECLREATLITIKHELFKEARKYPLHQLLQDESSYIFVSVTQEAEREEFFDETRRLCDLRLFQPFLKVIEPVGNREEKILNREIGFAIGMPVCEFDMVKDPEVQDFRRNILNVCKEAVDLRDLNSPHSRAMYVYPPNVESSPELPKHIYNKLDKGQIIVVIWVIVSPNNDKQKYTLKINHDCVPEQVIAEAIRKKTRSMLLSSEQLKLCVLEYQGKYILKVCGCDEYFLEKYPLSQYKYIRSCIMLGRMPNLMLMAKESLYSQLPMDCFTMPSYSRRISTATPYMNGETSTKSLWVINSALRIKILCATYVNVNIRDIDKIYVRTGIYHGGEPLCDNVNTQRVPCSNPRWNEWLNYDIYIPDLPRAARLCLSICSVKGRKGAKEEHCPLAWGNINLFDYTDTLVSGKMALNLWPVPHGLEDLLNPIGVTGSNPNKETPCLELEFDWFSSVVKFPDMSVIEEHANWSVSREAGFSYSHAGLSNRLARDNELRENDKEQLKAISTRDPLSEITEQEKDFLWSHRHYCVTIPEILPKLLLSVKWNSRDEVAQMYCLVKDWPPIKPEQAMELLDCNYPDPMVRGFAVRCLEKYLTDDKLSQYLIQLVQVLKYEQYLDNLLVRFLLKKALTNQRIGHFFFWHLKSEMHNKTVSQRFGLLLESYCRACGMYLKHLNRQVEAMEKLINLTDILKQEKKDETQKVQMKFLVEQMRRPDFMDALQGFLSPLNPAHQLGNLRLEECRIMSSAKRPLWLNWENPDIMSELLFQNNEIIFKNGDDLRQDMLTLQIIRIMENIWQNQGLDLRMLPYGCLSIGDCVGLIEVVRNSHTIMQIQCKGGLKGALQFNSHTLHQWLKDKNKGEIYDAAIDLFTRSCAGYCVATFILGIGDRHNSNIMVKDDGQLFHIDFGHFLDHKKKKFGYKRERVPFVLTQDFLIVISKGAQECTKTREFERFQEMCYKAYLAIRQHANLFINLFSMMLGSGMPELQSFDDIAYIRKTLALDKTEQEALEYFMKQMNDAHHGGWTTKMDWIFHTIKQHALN", "test": "Inhibition of PI3Kalpha in human PC3 cells expressing Akt1 S473D mutant assessed as phosphorylation of Akt Thr308 by immunoblotting", "assay_type": "cell-based, PC-3"}, "[2]": {"target": "Serine/threonine-protein kinase mTOR (Mus musculus, UniProt Q9JLN9)", "test": "Inhibition of mTOR in p53-deficient MEF assessed as phosphorylation of S6K1 at Thr389 by immunoblotting"}, "[3]": {"target": "Serine/threonine-protein kinase mTOR (Homo sapiens, UniProt P42345)"}, "[4]": {"test": "Mean retention time in C57BL/6 mouse at 1 mg/kg, iv", "assay_type": "ADME, organism-based", "set-up": "dose 1 mg/kg, route intravenous", "conditions": "in vivo"}, "Mus musculus [5]": {"tested_on": "Mus musculus", "test": "In vivo inhibition of mTOR complex 1 in C57BL/6 mouse lung assessed as reduction of S6 phosphorylation at S235/236 at 20 mg/kg, ip after up to 6 hrs by Western blotting", "assay_type": "functional, organism-based", "set-up": "dose 20 mg/kg", "procedure,_shortened": "(§1)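 They received a single IP dose of 20 mg/kg (NMP stock diluted 1:4 with 50% PEG400) for 2, 6 or 10 h; vehicle controls were dosed for 10 h. Mice were re-fed 1 h before sacrifice. Liver and lung were sonicated in HEPES pH 7.4 lysis buffer with phosphatase and protease inhibitors. Lysates were Bradford-normalized and immunoblotted for Akt S473 and S6 S235/236.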"}, "[6]": {"test": "Cmax in C57BL/6 mouse at 10 mg/kg, po", "assay_type": "ADME, organism-based", "set-up": "dose 10 mg/kg, route oral", "conditions": "in vivo"}, "[7]": {"test": "Tmax in Swiss albino mouse at 10 mg, ip", "assay_type": "ADME, organism-based", "conditions": "in vivo"}, "[8]": {"test": "Mean retention time in C57BL/6 mouse at 10 mg/kg, po", "assay_type": "ADME, organism-based", "set-up": "dose 10 mg/kg, route oral", "conditions": "in vivo"}, "[9]": {"test": "AUC in Swiss albino mouse at 10 mg, ip", "assay_type": "ADME, organism-based", "conditions": "plasma"}, "[10]": {"test": "Cmax in Swiss albino mouse at 10 mg, ip", "assay_type": "ADME, organism-based", "set-up": "dose 10 mg, route intraperitoneal", "conditions": "in vivo"}, "Mus musculus [11]": {"tested_on": "Mus musculus", "test": "In vivo inhibition of mTOR complex 2 in C57BL/6 mouse assessed as reduction of Akt1 phosphorylation at S473 at 20 mg/kg, ip after 2 to 3 hrs by Western blotting"}, "[12]": {"test": "Volume of distribution at steady state in C57BL/6 mouse at 1 mg/kg, iv", "assay_type": "ADME, organism-based", "set-up": "dose 1 mg/kg, route intravenous", "conditions": "in vivo, read-out: Vdss"}, "[13]": {"test": "AUC in C57BL/6 mouse at 1 mg/kg, iv", "assay_type": "ADME, organism-based", "set-up": "dose 1 mg/kg, route intravenous", "conditions": "plasma"}, "[14]": {"test": "AUC in C57BL/6 mouse at 10 mg/kg, po", "assay_type": "ADME, organism-based", "set-up": "dose 10 mg/kg, route oral", "conditions": "plasma"}, "Mus musculus [15]": {"tested_on": "Mus musculus", "test": "In vivo inhibition of mTOR complex 1 in C57BL/6 mouse liver assessed as reduction of S6 phosphorylation at S235/236 at 20 mg/kg, ip after up to 10 hrs by Western blotting", "assay_type": "functional, organism-based", "set-up": "dose 20 mg/kg", "procedure,_shortened": "as §1"}, "[16]": {"test": "Cmax in C57BL/6 mouse at 1 mg/kg, iv", "assay_type": "ADME, organism-based", "set-up": "dose 1 mg/kg, route intravenous", "conditions": "in vivo"}, "[17]": {"test": "Tmax in C57BL/6 mouse at 10 mg/kg, po", "assay_type": "ADME, organism-based", "set-up": "dose 10 mg/kg, route oral", "conditions": "in vivo"}, "[18]": {"target": "Phosphatidylinositol 4-kinase alpha (Homo sapiens, UniProt P42356)", "sequence (P42356 whole entry)": "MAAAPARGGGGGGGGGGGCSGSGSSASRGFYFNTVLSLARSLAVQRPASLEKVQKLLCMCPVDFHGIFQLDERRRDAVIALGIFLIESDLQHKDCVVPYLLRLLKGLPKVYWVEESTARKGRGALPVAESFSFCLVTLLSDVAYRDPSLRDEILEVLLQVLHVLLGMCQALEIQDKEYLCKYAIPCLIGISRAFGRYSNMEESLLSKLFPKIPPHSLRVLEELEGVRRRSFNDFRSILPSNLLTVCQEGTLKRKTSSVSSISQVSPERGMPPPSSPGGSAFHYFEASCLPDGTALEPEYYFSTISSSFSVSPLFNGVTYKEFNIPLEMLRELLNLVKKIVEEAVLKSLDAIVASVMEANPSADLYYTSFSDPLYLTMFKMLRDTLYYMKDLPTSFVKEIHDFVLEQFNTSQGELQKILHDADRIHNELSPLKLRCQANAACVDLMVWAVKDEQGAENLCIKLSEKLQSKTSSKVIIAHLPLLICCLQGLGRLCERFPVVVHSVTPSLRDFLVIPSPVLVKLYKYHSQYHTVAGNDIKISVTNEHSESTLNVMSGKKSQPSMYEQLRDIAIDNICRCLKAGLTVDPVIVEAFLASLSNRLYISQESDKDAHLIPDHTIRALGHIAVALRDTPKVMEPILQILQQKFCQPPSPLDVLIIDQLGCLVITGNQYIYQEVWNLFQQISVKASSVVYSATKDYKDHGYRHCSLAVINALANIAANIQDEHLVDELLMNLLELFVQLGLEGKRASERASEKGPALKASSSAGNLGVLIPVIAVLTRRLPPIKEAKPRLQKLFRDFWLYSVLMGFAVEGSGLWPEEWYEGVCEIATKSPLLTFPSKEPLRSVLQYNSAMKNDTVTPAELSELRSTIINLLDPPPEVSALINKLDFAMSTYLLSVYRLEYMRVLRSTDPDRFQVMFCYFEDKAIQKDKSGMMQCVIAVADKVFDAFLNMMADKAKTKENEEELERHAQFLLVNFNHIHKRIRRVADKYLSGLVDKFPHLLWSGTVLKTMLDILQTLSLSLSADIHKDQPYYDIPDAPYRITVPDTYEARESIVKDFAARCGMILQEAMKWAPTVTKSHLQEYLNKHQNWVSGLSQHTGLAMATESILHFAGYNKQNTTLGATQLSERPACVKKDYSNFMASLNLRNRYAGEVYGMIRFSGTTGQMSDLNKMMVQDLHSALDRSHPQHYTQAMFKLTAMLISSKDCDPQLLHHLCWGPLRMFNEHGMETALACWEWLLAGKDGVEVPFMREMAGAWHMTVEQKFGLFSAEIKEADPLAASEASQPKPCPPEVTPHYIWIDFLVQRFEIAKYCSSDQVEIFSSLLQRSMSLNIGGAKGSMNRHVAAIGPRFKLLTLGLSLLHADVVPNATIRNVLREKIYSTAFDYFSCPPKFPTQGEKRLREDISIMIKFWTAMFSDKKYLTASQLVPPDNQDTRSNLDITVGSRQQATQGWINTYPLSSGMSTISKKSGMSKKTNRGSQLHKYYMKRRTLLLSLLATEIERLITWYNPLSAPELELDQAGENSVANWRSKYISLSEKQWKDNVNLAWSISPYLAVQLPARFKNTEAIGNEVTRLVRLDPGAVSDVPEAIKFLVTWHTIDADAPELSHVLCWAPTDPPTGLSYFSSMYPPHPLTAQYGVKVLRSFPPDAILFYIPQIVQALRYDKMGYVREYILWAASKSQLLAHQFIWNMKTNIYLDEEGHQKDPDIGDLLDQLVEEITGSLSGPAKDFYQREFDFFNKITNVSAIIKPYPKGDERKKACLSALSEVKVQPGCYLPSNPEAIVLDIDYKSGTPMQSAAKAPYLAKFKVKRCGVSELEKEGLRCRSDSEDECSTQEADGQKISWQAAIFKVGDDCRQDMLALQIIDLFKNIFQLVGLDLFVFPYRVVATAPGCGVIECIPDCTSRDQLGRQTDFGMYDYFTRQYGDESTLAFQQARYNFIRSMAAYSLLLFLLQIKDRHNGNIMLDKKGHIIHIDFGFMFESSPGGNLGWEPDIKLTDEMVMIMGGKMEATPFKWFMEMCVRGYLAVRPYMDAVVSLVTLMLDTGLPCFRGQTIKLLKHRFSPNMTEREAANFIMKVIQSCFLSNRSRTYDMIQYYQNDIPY", "test": "Inhibition of PI4Kalpha", "procedure,_shortened": "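Biochemical LanthaScreen enzymatic lipid kinase assay run as an outsourced profiling service. Inhibitor at 10 concentrations, three-fold serial dilutions starting from 1 μM. ATP at the apparent ATP Km for the assay. IC50 derived from the dose-response.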"}},
  "note": "The source made the active and inactive calls. The calls are words filed in the database; no cut-off is given here.",
  "data": [
    {"smiles": "CN(C)CCC(=O)N1CCN(c2ccc(Nc3ccnc4ccc(-c5cnc6ccccc6c5)cc34)cc2C(F)(F)F)CC1", "values": [
      {"measurement": "IC50", "setting": "[1]", "result": "> 300", "unit": "nM"},
      {"measurement": "IC50", "setting": "[2]", "result": "> 300", "unit": "nM"}
    ]},
    {"smiles": "CCC(=O)N1CC=C(c2ccc(-n3c(=O)ccc4cnc5ccc(-c6cnc7ccccc7c6)cc5c43)cc2C(F)(F)F)CC1", "values": [
      {"measurement": "IC50", "setting": "[2]", "result": 30, "unit": "nM"}
    ]},
    {"smiles": "O=C(CN1CCOCC1)N1CCC(c2ccc(-n3c(=O)ccc4cnc5ccc(-c6cnc7ccccc7c6)cc5c43)cc2C(F)(F)F)CC1", "values": [
      {"measurement": "IC50", "setting": "[2]", "result": 5, "unit": "nM"}
    ]},
    {"smiles": "CCC(=O)N1CCN(c2ccc(-n3c(=O)c(C)cc4cnc5ccc(-c6cnc7ccccc7c6)cc5c43)cc2C(F)(F)F)CC1", "values": [
      {"measurement": "IC50", "setting": "[2]", "result": 100, "unit": "nM"}
    ]},
    {"smiles": "CCC(=O)N1CCN(c2ccc(-n3c(=O)cc(C)c4cnc5ccc(-c6cnc7ccccc7c6)cc5c43)cc2C(F)(F)F)CC1", "values": [
      {"measurement": "IC50", "setting": "[2]", "result": "> 300", "unit": "nM"}
    ]},
    {"smiles": "CCC(=O)N1CCN(c2ccc(-n3c(=O)n(C)c(=O)c4cnc5ccc(-c6cnc7ccccc7c6)cc5c43)cc2C(F)(F)F)CC1", "values": [
      {"measurement": "IC50", "setting": "[2]", "result": 300, "unit": "nM"}
    ]},
    {"smiles": "CCC(=O)N1CCN(c2ccc(N3C(=O)NCc4cnc5ccc(-c6cnc7ccccc7c6)cc5c43)cc2C(F)(F)F)CC1", "values": [
      {"measurement": "IC50", "setting": "[2]", "result": "> 300", "unit": "nM"}
    ]},
    {"smiles": "CCC(=O)N1CCN(c2ccc(N3C(=O)OCc4cnc5ccc(-c6cnc7ccccc7c6)cc5c43)cc2C(F)(F)F)CC1", "values": [
      {"measurement": "IC50", "setting": "[2]", "result": "> 300", "unit": "nM"}
    ]},
    {"smiles": "CC(=O)N1CCN(c2ccc(-n3c(=O)ccc4cnc5ccc(-c6cnc7ccccc7c6)cc5c43)cc2C(F)(F)F)CC1", "values": [
      {"measurement": "IC50", "setting": "[3]", "result": 5.4, "unit": "nM"},
      {"measurement": "IC50", "setting": "[1]", "result": "> 300", "unit": "nM"},
      {"measurement": "IC50", "setting": "[2]", "result": 3, "unit": "nM"}
    ]},
    {"smiles": "O=C(O)N1CCN(c2ccc(Nc3ccnc4ccc(-c5cnc6ccccc6c5)cc34)cc2C(F)(F)F)CC1", "values": [
      {"measurement": "IC50", "setting": "[1]", "result": "> 300", "unit": "nM"},
      {"measurement": "IC50", "setting": "[2]", "result": "> 300", "unit": "nM"}
    ]},
    {"smiles": "CCC(=O)N1CCN(c2ccc(-n3c(=O)ccc4cnc5ccc(-c6cnc7ccccc7c6)cc5c43)cc2C(F)(F)F)CC1", "note": "[TORIN1]", "values": [
      {"measurement": "MRT", "setting": "[4]", "result": 25.8, "unit": "min"},
      {"measurement": "inhibition", "setting": "Mus musculus [5]", "result": "Active"},
      {"measurement": "Cmax", "setting": "[6]", "result": 223, "unit": "ng/mL"},
      {"measurement": "Tmax", "setting": "[7]", "result": 4.8, "unit": "min"},
      {"measurement": "MRT", "setting": "[8]", "result": 90.6, "unit": "min"},
      {"measurement": "AUC", "setting": "[9]", "result": 5720, "unit": "ng·h/mL"},
      {"measurement": "Cmax", "setting": "[10]", "result": 5120, "unit": "ng/mL"},
      {"measurement": "inhibition", "setting": "Mus musculus [11]", "result": "Active"},
      {"measurement": "Vd", "setting": "[12]", "result": 0.59, "unit": "L/kg"},
      {"measurement": "AUC", "setting": "[13]", "result": 720, "unit": "ng·h/mL"},
      {"measurement": "AUC", "setting": "[14]", "result": 396, "unit": "ng·h/mL"},
      {"measurement": "inhibition", "setting": "Mus musculus [15]", "result": "Active"},
      {"measurement": "Cmax", "setting": "[16]", "result": 2760, "unit": "ng/mL"},
      {"measurement": "Tmax", "setting": "[17]", "result": 15, "unit": "min"},
      {"measurement": "IC50", "setting": "[18]", "result": "> 10000", "unit": "nM"}
    ]}
  ]
}
